# Reference: ChEMBL document CHEMBL5724801, “EUbOPEN Chemogenomics Library - Multiplex” (2024)
# Values joined by “and” are separate entries in the source; they are usually repeats but may differ in a detail not shown here. Equal entries are not always repeated.
# Tested on: HEK-293T
# Assay: Multiplex assay against HEK293T
# Type: toxicity, cell-based
# Details: human
# Outline: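 Imaging took place on a CQ1 microscope at 37°C and 5% CO2 once compound had been added to live cells stained at seeding with Hoechst33342, BioTracker Green Microtubule Cytoskeleton Dye, MitoTracker Red and Annexin V Alexa Fluor 680. CellPathfinder machine-learning gating classed cells as Hoechst high-intensity objects or normal cells, classed normal cells as having healthy, pyknosed or fragmented nuclei, and classed pyknosed cells as mitotic or apoptotic. Tubulin, mitochondrial-mass and membrane-permeability phenotypes are per cents of the healthy-nucleus cells.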
# [1] = 12 h, 1 µM, compound concentration 1 uM
# [2] = 12 h, 10 µM, compound concentration 10 uM
# [3] = 24 h, 1 µM, compound concentration 1 uM
# [4] = 24 h, 10 µM, compound concentration 10 uM
# [5] = 48 h, 1 µM, compound concentration 1 uM
# [6] = 48 h, 10 µM, compound concentration 10 uM
smiles,measurement,setting,value
COc1cc(N2CCN(C)CC2)ccc1Nc1nccc(-c2cn(C)c3cnccc23)n1,Population Apoptotic (%),[1],10.14% and 10.53%
same,Population Fragmented Nuclei (%),[1],3.23% and 1.83%
same,Population Hoechst High Intensity Objects (%),[1],0%
same,Population Membrane Permeable-Phenotype (%),[1],0%
same,Population Mitotic Cells (%),[1],89.86% and 89.47%
same,Population Normal (%),[1],100%
same,Population Pyknosed Nuclei (%),[1],31.8% and 87.16%
same,Population Apoptotic (%),[2],19.35% and 16.13%
same,Population Fragmented Nuclei (%),[2],1.59% and 4.51%
same,Population Hoechst High Intensity Objects (%),[2],0%
same,Population Membrane Permeable-Phenotype (%),[2],0.4% and 2.94%
same,Population Mitotic Cells (%),[2],80.65% and 83.87%
same,Population Normal (%),[2],100%
same,Total Cell Count,[2],314 and 133
same,Population Apoptotic (%),[3],19.27% and 15.66%
same,Population Fragmented Nuclei (%),[3],1.54% and 3.91%
same,Population Healthy Nuclei (%),[3],81.64% and 31.25%
same,Population Hoechst High Intensity Objects (%),[3],0%
same,Population Membrane Permeable-Phenotype (%),[3],1.13% and 2.5%
same,Population Mitochondria Different-Phenotype (%),[3],11.15% and 10%
same,Population Mitotic Cells (%),[3],80.73% and 84.34%
same,Population Normal (%),[3],100%
same,Population Tubulin-Different-Phenotype (%),[3],12.1% and 5%
same,Population Apoptotic (%),[4],27.27% and 28.81%
same,Population Fragmented Nuclei (%),[4],2.49% and 1.67%
same,Population Healthy Nuclei (%),[4],87.23% and 49.17%
same,Population Hoechst High Intensity Objects (%),[4],0%
same,Population Membrane Permeable-Phenotype (%),[4],1.07% and 6.78%
same,Population Mitochondria Different-Phenotype (%),[4],7.5% and 3.39%
same,Population Mitotic Cells (%),[4],72.73% and 71.19%
same,Population Normal (%),[4],100%
same,Population Tubulin-Different-Phenotype (%),[4],26.07% and 10.17%
same,Total Cell Count,[4],321 and 120
same,Population Apoptotic (%),[5],7.58% and 13.11%
same,Population Fragmented Nuclei (%),[5],2.6% and 3.77%
same,Population Healthy Nuclei (%),[5],85.55% and 57.86%
same,Population Hoechst High Intensity Objects (%),[5],0.09% and 0.62%
same,Population Membrane Permeable-Phenotype (%),[5],3.57% and 0%
same,Population Mitochondria Different-Phenotype (%),[5],18.99% and 33.7%
same,Population Mitotic Cells (%),[5],92.42% and 86.89%
same,Population Normal (%),[5],99.91% and 99.38%
same,Population Apoptotic (%),[6],20% and 25%
same,Population Fragmented Nuclei (%),[6],4.38% and 4.51%
same,Population Healthy Nuclei (%),[6],87.29% and 74.44%
same,Population Hoechst High Intensity Objects (%),[6],0%
same,Population Membrane Permeable-Phenotype (%),[6],2.86% and 0%
same,Population Mitochondria Different-Phenotype (%),[6],21.24% and 29.29%
same,Population Mitotic Cells (%),[6],80% and 75%
same,Population Normal (%),[6],100%
same,Population Pyknosed Nuclei (%),[6],8.33% and 21.05%
O=C1NC(NC23CC4CC(CC(C4)C2)C3)=N/C1=C\c1ccc2ncsc2c1,Population Apoptotic (%),[1],29.13% and 49.03%
same,Population Fragmented Nuclei (%),[1],8.91% and 6.01%
same,Population Hoechst High Intensity Objects (%),[1],6.05% and 0.54%
same,Population Membrane Permeable-Phenotype (%),[1],1.75% and 0%
same,Population Mitochondria Different-Phenotype (%),[1],15.79% and 5.88%
same,Population Mitotic Cells (%),[1],70.87% and 50.97%
same,Population Normal (%),[1],93.95% and 99.46%
same,Population Pyknosed Nuclei (%),[1],62.87% and 84.7%
same,Population Tubulin-Different-Phenotype (%),[1],17.54% and 23.53%
same,Total Cell Count,[1],215 and 184
same,Population Apoptotic (%),[2],29.21% and 56.72%
same,Population Fragmented Nuclei (%),[2],84.08% and 93.38%
same,Population Healthy Nuclei (%),[2],3.91% and 2.86%
same,Population Hoechst High Intensity Objects (%),[2],21.42% and 7.86%
same,Population Membrane Permeable-Phenotype (%),[2],0%
same,Population Mitochondria Different-Phenotype (%),[2],0%
same,Population Mitotic Cells (%),[2],70.79% and 43.28%
same,Population Normal (%),[2],78.58% and 92.14%
same,Population Pyknosed Nuclei (%),[2],12.01% and 3.76%
same,Population Tubulin-Different-Phenotype (%),[2],0%
same,Total Cell Count,[2],943 and 1934
same,Population Apoptotic (%),[3],59.35% and 52.46%
same,Population Fragmented Nuclei (%),[3],10.75% and 5.21%
same,Population Healthy Nuclei (%),[3],23.12% and 8.06%
same,Population Hoechst High Intensity Objects (%),[3],4.62% and 0%
same,Population Membrane Permeable-Phenotype (%),[3],6.98% and 5.88%
same,Population Mitochondria Different-Phenotype (%),[3],4.65% and 0%
same,Population Mitotic Cells (%),[3],40.65% and 47.54%
same,Population Normal (%),[3],95.38% and 100%
same,Population Pyknosed Nuclei (%),[3],66.13% and 86.73%
same,Population Tubulin-Different-Phenotype (%),[3],16.28% and 11.76%
same,Total Cell Count,[3],195 and 211
same,Population Apoptotic (%),[4],30% and 40.21%
same,Population Fragmented Nuclei (%),[4],85.18% and 91.28%
same,Population Healthy Nuclei (%),[4],4.04% and 1.95%
same,Population Hoechst High Intensity Objects (%),[4],21.4% and 9.41%
same,Population Membrane Permeable-Phenotype (%),[4],3.33% and 0%
same,Population Mitochondria Different-Phenotype (%),[4],0%
same,Population Mitotic Cells (%),[4],70% and 59.79%
same,Population Normal (%),[4],78.6% and 90.59%
same,Population Pyknosed Nuclei (%),[4],10.78% and 6.76%
same,Population Tubulin-Different-Phenotype (%),[4],0% and 3.57%
same,Total Cell Count,[4],944 and 1583
same,Population Apoptotic (%),[5],47.65% and 48.67%
same,Population Fragmented Nuclei (%),[5],14.23% and 10.83%
same,Population Healthy Nuclei (%),[5],14.64% and 17.2%
same,Population Hoechst High Intensity Objects (%),[5],2.85% and 0.63%
same,Population Membrane Permeable-Phenotype (%),[5],0% and 3.7%
same,Population Mitochondria Different-Phenotype (%),[5],40% and 33.33%
same,Population Mitotic Cells (%),[5],52.35% and 51.33%
same,Population Normal (%),[5],97.15% and 99.37%
same,Population Pyknosed Nuclei (%),[5],71.13% and 71.97%
same,Population Tubulin-Different-Phenotype (%),[5],25.71% and 48.15%
same,Total Cell Count,[5],246 and 158
same,Population Apoptotic (%),[6],35.64% and 60.49%
same,Population Fragmented Nuclei (%),[6],84.47% and 93.33%
same,Population Healthy Nuclei (%),[6],3.18% and 1.42%
same,Population Hoechst High Intensity Objects (%),[6],23.26% and 9.23%
same,Population Membrane Permeable-Phenotype (%),[6],0%
same,Population Mitochondria Different-Phenotype (%),[6],0%
same,Population Mitotic Cells (%),[6],64.36% and 39.51%
same,Population Normal (%),[6],76.74% and 90.77%
same,Population Pyknosed Nuclei (%),[6],12.35% and 5.25%
same,Population Tubulin-Different-Phenotype (%),[6],0%
same,Total Cell Count,[6],1066 and 1701
